Screens (PubChem)
DENV2 CPE: protects cells from dengue virus 2 cytopathic effect. DENV2-infected cells, cytopathic effect rescue, plate reader. CPE inhibition, % at 9.99 µM. 1.7% of 350,000 active; in the data active means CPE inhibition above about 20%, passing the limit was not always enough; inconclusive means no clear call, values can overlap the other calls; tested in BHK-21 cells;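 further: 0% = median of neutral control wells and 100% = median of positive control wells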
Xi reactivation: reactivates the inactive X chromosome in mouse fibroblasts | XiGFP mouse fibroblasts, % GFP-positive cells imaging, 3 d; cells co-treated with 5-aza-dC sensitizer; scaled so ellipticine positive control = 100% | activation, % at 7.58 µM | 0.055% of 360,000 active;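 active means mean normalized replicate activation at least 10% and every replicate at or above 10%; inconclusive means only one of the two criteria met; inactive means mean below 10% and not all replicates reach 10%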;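 further: 0% = median of on-plate neutral control wells and 100% = ellipticine 6 µM median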
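System: XiGFP fibroblasts, SV40-immortalized. Medium: DMEM plus 5-aza-dC sensitizer. Doses: single point. Timing: 3 d treatment, 15 min room-temperature fixation. Control set: ellipticine 6 µM.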
E-sel inducer: E-selectin induction on HUVECs. P16581. HUVEC E-selectin immunofluorescence imaging; normalized: neutral wells 0, TNF-alpha wells 100. activation, % at 7.58 µM. 0.37% of 260,000 active;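 active means mean E-selectin-positive cell signal at least 10% of the positive control, reached in at least 60% of replicates, without over 20% cell loss; inconclusive means no rule given, readout overlaps actives, possibly toxicity-flagged; inactive means the rest, including those meeting only one limit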
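Test system – human umbilical vein endothelial cells (HUVEC), E-selectin induction · Input – 3,000 HUVEC seeded per well · Buffer or medium – EGM-2, gelatin · Compound dosing – single-point compound dose · Detection – immunofluorescence imaging · Measure – percent E-selectin-positive cells · Controls – TNF-alpha high, DMSO low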
S100A4 inh HTS: blocks human S100A4 binding to myosin IIA peptide; 0.14% of 360,000 active; S100A4/TAMRA-MyoIIA peptide fluorescence polarization; AID 652163; inhibition, % at 10.7 µM; P26447;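 active means mean inhibition of at least 70% across replicates, with every replicate also reaching that level; inconclusive means mean inhibition reaches 70% but some replicates fall short; inactive means mean inhibition below 70%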
Target sequence (P26447 whole entry, looked up): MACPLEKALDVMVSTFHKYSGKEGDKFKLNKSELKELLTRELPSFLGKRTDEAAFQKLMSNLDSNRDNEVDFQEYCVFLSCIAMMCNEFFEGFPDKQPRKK
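Test system – S100A4 monomer (human) · Compound – single-point compound testing · Schedule – 5 min incubation before reading · Probe or stimulus – TAMRA-labelled myosin IIA heavy-chain peptide probe, 5 nM · Benchmarks – neutral control DMSO, positive control TFP · Medium – Calcium-containing HEPES buffer, pH 7.2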
The depositor's hits bear a star; ? = inconclusive; / = no result given. Most compounds without a hit are left out; they make up all but 2% or so of the library.

SMILES	DENV2 CPE	Xi reactivation	E-sel inducer	S100A4 inh HTS
S=C(Nc1ccc(Cl)c(Cl)c1)N1CCCC1	-4	0	1	-9
C[C@@H]1CN([C@@H](C)CO)C(=O)Cc2cc(NC(=O)Nc3ccc(F)cc3)ccc2O[C@H]1CN(C)Cc1ccncc1	-7	0	-13	-21
COc1cccc(S(=O)(=O)N2CC[C@@H]3[C@@H](CO)Nc4ccc(C#Cc5ccccc5)cc4[C@@H]32)c1	-10	0	0	103*
CC(C)c1ccc(C(=O)Nc2nnc(S(=O)(=O)N3CCCCC3)s2)cc1	4	0	45*	-1
CCC(NS(=O)(=O)c1ccc(C)cc1)C(=O)N1CCOCCOCCOCC1 (stereo not drawn)	-4	0	/	-2
O=C(NN1C(=O)NC2(CCCCC2)C1=O)c1ccc(-c2ccc(Cl)cc2)o1	1	0	/	-3
Cc1noc(C)c1S(=O)(=O)Nc1ccc2c(c1)C(=O)N([C@@H](C)CO)C[C@H](C)[C@H](CN(C)Cc1ccc(C(=O)O)cc1)OCCCC[C@@H](C)O2	50*	0	0	13
COc1ccccc1CN1CCNC(=O)C1CC(=O)NCCCN1CCOCC1 (stereo not drawn)	1	0	0	131*
C/C=C/c1ccc([C@@H]2[C@@H](CO)N(C(=O)CC)[C@H]2CNC(=O)C2CC2)cc1	3	0	0	-4
O=C(Nc1cccc(C(F)(F)F)c1)OCCN1CCN(Cc2ccccc2)CCC1=O	70*	0	0	-5
OC[C@@H]1[C@H](c2ccc(-c3cccc(F)c3)cc2)[C@@H]2CN(CCC(F)(F)F)CCCCN12	41*	0	0	-13
CC(OC(=O)C1CCN(S(=O)(=O)c2ccccc2C(F)(F)F)CC1)C(=O)N(C)Cc1ccccc1 (stereo not drawn)	0	0	/	-1
Cc1noc(C)c1NC(=O)N(C)C[C@@H]1Oc2ccc(NC(=O)NC3CCCCC3)cc2CC(=O)N([C@H](C)CO)C[C@H]1C	32*	-1	1	2
Cc1noc(C)c1NC(=O)N(C)C[C@@H]1Oc2ncc(C#CCN(C)C)cc2C(=O)N([C@H](C)CO)C[C@@H]1C	-5	0	0	9
C[C@@H]1CCCCO[C@@H](CN(C)Cc2ccc(Cl)c(Cl)c2)[C@@H](C)CN([C@H](C)CO)C(=O)c2cc(NS(=O)(=O)c3ccc(Cl)cc3)ccc2O1	79*	0	/	-72
COc1ccc(S(=O)(=O)N(C)C[C@@H]2Oc3ccc(NC(=O)CCCN(C)C)cc3C(=O)N([C@@H](C)CO)C[C@@H]2C)cc1	4	0	57*	15
C[C@H]1CN([C@@H](C)CO)C(=O)Cc2cc(NC(=O)Nc3ccc4c(c3)OCO4)ccc2O[C@H]1CN(C)Cc1ccccc1	46*	0	0	-20
Cn1nc(C(=O)Nc2ccccc2Cl)cc1C(=O)Nc1ccccc1Cl	4	0	0	-10
CC(=O)N(C)C[C@@H]1Oc2ncc(C#CC3(O)CCCC3)cc2C(=O)N([C@H](C)CO)C[C@@H]1C	31*	0	0	23
CN1C(=O)c2cc(NC(=O)NCc3ccccc3)ccc2OC[C@H]2O[C@H](CC(=O)NCC3CCCCC3)CC[C@@H]21	17	0	0	-1
COc1ccc(S(=O)(=O)Nc2ccc3c(c2)C(=O)N([C@H](C)CO)C[C@H](C)[C@@H](CN(C)C(=O)Nc2ccc(C(F)(F)F)cc2)OCCCC[C@H](C)O3)cc1	6	0	0	7
OC[C@@H]1[C@H](c2ccc(-c3ccc(F)cc3)cc2)[C@@H]2CN(Cc3ccccn3)CCCCN12	-8	0	0	-16
CCCn1c(=S)[nH]c2cc(C(=O)NCc3ccccc3OC)ccc2c1=O	2	0	0	-2
C[C@@H]1CCCCO[C@H](CN(C)Cc2ccc(C(=O)O)cc2)[C@H](C)CN([C@H](C)CO)C(=O)c2cc(NC(=O)Cc3ccccc3)ccc2O1	-4	0	0	-2
C[C@H](NC(=O)c1ncn(Cc2ccccc2)c1C(=O)N[C@@H](C)c1ccccc1)c1ccccc1	75*	0	0	-3
SMILES	DENV2 CPE	Xi reactivation	E-sel inducer	S100A4 inh HTS
Cc1csc(SC(C)c2nc3scc(-c4ccccc4)c3c(=O)[nH]2)n1 (stereo not drawn)	?	0	0	-2
CCc1nc2ccc(C(=O)N3CCN(C(C)=O)CC3)cn2c1N(C)C(=O)c1cccc(OC)c1	6	0	0	-7
C[C@H]1CN([C@@H](C)CO)C(=O)c2cc(NC(=O)CCC(F)(F)F)ccc2O[C@H]1CN(C)C(=O)Nc1ccccc1	4	0	0	?
CC(C)NC(=O)N(C)C[C@@H]1Oc2ccc(NC(=O)CCC(F)(F)F)cc2CC(=O)N([C@@H](C)CO)C[C@H]1C	?	0	113*	2
C[C@@H]1CCCCO[C@@H](CN(C)C(=O)c2ccccc2)[C@H](C)CN([C@@H](C)CO)C(=O)c2cc(NC(=O)C3CCCCC3)ccc2O1	71*	0	0	48
C[C@@H]1CN([C@H](C)CO)C(=O)c2cc(C#Cc3ccccc3)cnc2O[C@@H]1CN(C)C(=O)c1ccccc1F	-6	-1	1	74*
COc1ccc(CN(C)C[C@H]2Oc3ccc(NC(=O)CCCN(C)C)cc3C(=O)N([C@H](C)CO)C[C@H]2C)cc1	-5	1	35*	9
CCCC[C@@H]1CNC(=O)C(=O)N1CCCCC1CCCCC1	42*	0	0	-18
C[C@@H]1CN([C@H](C)CO)C(=O)c2cc(NC(=O)C3CCCCC3)ccc2O[C@H]1CN(C)C(=O)Nc1ccc2c(c1)OCO2	/	0	177*	/
CN1OC[C@@H]2CN(C(=O)NC3CCCCC3)[C@H](c3ccc(N4CCCCC4)cc3)C[C@@H]21	22*	0	0	-7
C[C@@H]1CN([C@H](C)CO)C(=O)c2cc(NC(=O)Cc3ccccc3)ccc2O[C@@H]1CN(C)Cc1ccccc1	-1	0	0	0
CN(C)C(=O)c1cccc(-c2ccc([C@@H]3[C@@H](C#N)N(C(=O)C4CCC4)[C@@H]3CO)cc2)c1	26*	0	1	4
COc1ccc(-c2csc(NC(=O)C3CSC4(C)CCC(=O)N34)n2)cc1 (stereo not drawn)	0	0	0	-17
COc1cc(OC)cc(C(=O)Nc2ccc(N3CCN(C(=O)c4cccs4)CC3)cc2)c1	53*	1	2	-5
O=C(NC(Cc1ccccc1)C(=O)NC(Cc1ccccc1)C(=O)O)c1ccccc1 (stereo not drawn)	?	0	/	-6
COc1cccc(-c2ccc([C@H]3[C@H](CO)N4C(=O)CN(C(=O)C5CC5)C[C@@H]34)cc2)c1	29*	0	0	-7
C[C@@H]1CN([C@H](C)CO)C(=O)c2cc(NC(=O)Nc3ccccc3)ccc2O[C@@H](C)CCCCO[C@@H]1CN(C)C(=O)C1CCCCC1	71*	/	/	5
CC(C)CC#Cc1ccc2c(c1)O[C@@H](CN(C)C(=O)c1cnccn1)[C@@H](C)CN([C@@H](C)CO)S2(=O)=O	36*	-2	1	4
CCC(=O)Nc1cccc(-c2cc3ccccc3oc2=O)c1	30*	0	0	-2
C=C(c1cn(C(C)=O)c2ccccc12)c1cn(C(C)=O)c2ccccc12	13	0	1	-4
Cc1cccc(Oc2nccc(C(F)(F)F)c2C(=O)Nc2ccc(F)cc2F)c1	32*	0	1	-3
C[C@H]1CN([C@@H](C)CO)S(=O)(=O)c2ccc(C3=CCCC3)cc2O[C@@H]1CN(C)Cc1cccnc1	30*	0	1	-22
O=C1c2ccccc2/C(=C\c2ccc(Br)nc2)N1c1ccccc1	47*	0	0	1
C[C@H](NC(=O)c1nc[nH]c1C(=O)N(C)Cc1ccccc1)c1ccccc1	2	0	0	7
O=C(NC[C@H]1[C@H](c2ccccc2)[C@@H](CO)N1Cc1cccnc1)c1ccccn1	38*	0	0	3
